High-throughput results (PubChem BioAssay)
A selection: hits, their analogues and other compounds. The true share with any hit is near 1.9%.
PLCg1 inh: inhibitors of human phospholipase C gamma1; P19174; purified PLC-gamma1, fluorogenic substrate, fluorescence; inhibition, % at 12.2 µM; actives 0.84% (n = 370,000); in the data active = inhibition above about 9.5%
Target sequence (P19174 whole entry, looked up): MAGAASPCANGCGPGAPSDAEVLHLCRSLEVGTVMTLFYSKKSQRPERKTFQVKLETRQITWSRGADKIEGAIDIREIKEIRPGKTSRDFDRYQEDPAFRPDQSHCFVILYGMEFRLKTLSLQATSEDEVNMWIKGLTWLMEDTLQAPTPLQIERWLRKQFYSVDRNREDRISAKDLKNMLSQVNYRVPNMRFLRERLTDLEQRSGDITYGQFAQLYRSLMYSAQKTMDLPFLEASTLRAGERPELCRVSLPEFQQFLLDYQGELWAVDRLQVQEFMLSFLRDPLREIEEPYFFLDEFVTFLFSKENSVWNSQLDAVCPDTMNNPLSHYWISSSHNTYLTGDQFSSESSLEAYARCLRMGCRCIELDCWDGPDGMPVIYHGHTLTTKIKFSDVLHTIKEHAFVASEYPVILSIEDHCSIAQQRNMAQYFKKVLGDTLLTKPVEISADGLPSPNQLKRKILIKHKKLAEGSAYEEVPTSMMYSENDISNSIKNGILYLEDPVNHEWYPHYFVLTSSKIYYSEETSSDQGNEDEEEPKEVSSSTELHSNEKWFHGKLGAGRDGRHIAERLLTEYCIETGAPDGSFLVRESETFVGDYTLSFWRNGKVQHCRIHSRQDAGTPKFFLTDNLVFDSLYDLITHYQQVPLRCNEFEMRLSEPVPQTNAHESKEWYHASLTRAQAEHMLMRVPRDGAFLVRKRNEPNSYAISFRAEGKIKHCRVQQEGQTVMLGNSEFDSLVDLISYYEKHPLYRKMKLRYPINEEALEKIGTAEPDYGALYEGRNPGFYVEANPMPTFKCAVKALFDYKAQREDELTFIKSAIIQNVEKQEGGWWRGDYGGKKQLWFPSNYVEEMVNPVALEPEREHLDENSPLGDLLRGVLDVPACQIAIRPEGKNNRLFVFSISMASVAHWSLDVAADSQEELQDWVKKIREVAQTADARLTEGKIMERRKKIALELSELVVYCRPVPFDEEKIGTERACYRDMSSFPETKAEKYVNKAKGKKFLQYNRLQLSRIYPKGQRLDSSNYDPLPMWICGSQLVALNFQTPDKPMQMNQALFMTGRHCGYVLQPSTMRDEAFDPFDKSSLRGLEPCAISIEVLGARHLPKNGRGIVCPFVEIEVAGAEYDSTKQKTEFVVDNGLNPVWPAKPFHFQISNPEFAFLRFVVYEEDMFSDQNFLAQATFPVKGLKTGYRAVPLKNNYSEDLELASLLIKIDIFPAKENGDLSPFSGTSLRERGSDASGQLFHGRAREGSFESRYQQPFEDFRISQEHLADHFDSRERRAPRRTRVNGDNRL
sPLA2-III inh: Blocks human group III sPLA2 activity; QFRET BODIPY PC-A2 liposome hydrolysis, fluorescence; inhibition, % at 12.2 µM; actives 0.56% (n = 370,000); AID 743126;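 active = inhibition above mean plus 3 SD of compounds lying within the high and low control bounds, cut at about 19% in these data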
Tb MetRS inh: blocks T. brucei methionyl-tRNA synthetase activity; purified T. brucei MetRS, ATP depletion, Kinase-Glo luminescence; inhibition, % at 11.9 µM; actives 0.4% (n = 360,000);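 active = inhibition above a per-plate cutoff of the control wells' mean inhibition plus 3 SD, cut at about 5.5% in these data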
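Test system: purified T. brucei MetRS enzyme. Also added: ATP, methionine and E. coli bulk tRNA substrates. Compound: 11.9 µM single point. Schedule: 15 min enzyme-compound preincubation, 2 h reaction, 10 min detection, 25 °C. Signal: luciferase luminescence of residual ATP, Kinase-Glo. Evaluation: percent inhibition versus plate control medians. Controls: DMSO wells, low control.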
PLCb3 inh: inhibitors of human phospholipase C beta3; actives 0.18% (n = 370,000); Purified PLC-beta3, fluorogenic substrate, fluorescence; inhibition, % at 12.2 µM; AID 720704; in the data active = inhibition above about 11%
sPLA2 confirm: human GIII-sPLA2 inhibition, confirmation. shares compounds with sPLA2-III inh. recombinant hGIII-sPLA2, BODIPY PC-A2 QFRET fluorescence. actives 34% (n = 2,000). inhibition, % at 12.2 µM;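 active = mean inhibition across triplicates above the hit cutoff set in the earlier primary screen, cut at about 19% in these data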
BODIPY interf: 535nm fluorescence interference, HGIII-sPLA2 counter-screen | shares compounds with sPLA2-III inh | BODIPY FL product fluorescence interference, QFRET | inhibition, % at 12.2 µM | actives 8.5% (n = 2,000) | AID 743282;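 active = average inhibition above the solvent-only control mean plus 3 SD, cut at about 6% in these data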
535nm interf DR: interferes with 535nm fluorescence in dose response counter-screen. shares compounds with sPLA2-III inh. BODIPY FL product fluorescence interference, cell-free. IC50, µM. 240 tested, under 10 active. AID 743455;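 active = IC50 at or below 10 µM; inactive = IC50 above 10 µM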
Each line names hits and unclear results; the compound was inactive in the other large screens (follow-up assays come after a bar, where shown).

COC(=O)[C@]12C[C@H](CC(=O)NCc3cccc(C(F)(F)F)c3)C(=O)N(Cc3ccccc3)C1=C[C@H](C(C)(C)C)O[C@@H]2C	none (no result: Tb MetRS inh)
COC(=O)c1cc2c(c3c4cc(F)ccc4n(S(=O)(=O)c4ccc(OC)cc4)c13)C(=O)N(C)C2	none (no result: Tb MetRS inh)
O=C(Nc1ccc(NC(=O)c2ccc(Cl)c(S(=O)(=O)N3CCOCC3)c2)cc1)c1ccccc1	none
Cn1nc(C(F)(F)F)c2cc(C(=O)Nc3ccc(F)cc3)sc21	none
Cc1cc(Br)cc(C)c1NC(=O)c1ccccc1[N+](=O)[O-]	sPLA2-III inh 21 | sPLA2 confirm inactive | BODIPY interf inactive
O=C(NC(=S)NCc1ccccc1)c1ccccc1[N+](=O)[O-]	none
CN(C(=O)CSc1ncnc2c(-c3cccs3)nsc12)C1CCCCC1	none (no result: Tb MetRS inh)
CC/C(=N/NC(=O)c1ccc(Br)cc1)c1ccc(OCCN2CCOCC2)cc1	sPLA2-III inh 21 | sPLA2 confirm inactive | BODIPY interf inactive
Fc1ccc(C2=Nc3cccc4cccc(c34)N2)cc1	none
O=C(NCC(=O)N(CC1CCCO1)C(C(=O)NC1CCCCC1)c1ccc(F)cc1)c1ccco1 (stereo not given)	none
CSc1nc(N)c(C#N)c(-c2ccc(Cl)cc2)c1C#N	sPLA2-III inh 22 | sPLA2 confirm 24 | BODIPY interf inactive
CCc1cccc2c(C(=O)COC(=O)c3ccc([N+](=O)[O-])s3)c[nH]c12	none
C=CCNc1nc(Nc2ccc([N+](=O)[O-])cc2)nc(OCC)n1	none
COC(=O)[C@H](C)N(Cc1cn(Cc2ccccc2)nn1)S(=O)(=O)c1ccccc1Br	none (no result: Tb MetRS inh)
CN(C)c1ccc(C(=S)Nc2ccccc2)cc1	sPLA2-III inh 22 | sPLA2 confirm 21 | BODIPY interf inactive
O=C(c1cc(Cl)cc(Cl)c1)N1CC[C@H]2[C@H](CCCN2Cc2ccc(F)cc2)C1	none (no result: Tb MetRS inh)
CN(C)C=NC1=NN(c2cccc(C(F)(F)F)c2)CC1	sPLA2-III inh 21 | sPLA2 confirm inactive | BODIPY interf inactive
CCC(C)[C@H](NC(=O)N1CCCCC1)C(=O)OC (stereo not given in full)	sPLA2-III inh 23 | sPLA2 confirm inactive | BODIPY interf inactive
CC(C)[C@H](N)C(=O)N[C@@H](Cc1ccccc1)C(=O)N1CCC2CCN(S(=O)(=O)c3ccccc3)CC21 (stereo not given in full)	none (no result: Tb MetRS inh)
O=C(NNC(=S)NC(=O)c1ccccc1Cl)c1cccc([N+](=O)[O-])c1	sPLA2-III inh 25 | sPLA2 confirm 37 | BODIPY interf inactive | 535nm interf DR inactive
COc1cccc(CC(=O)NCC2CCN(C(=O)C(=O)c3cccs3)CC2)c1	none (no result: Tb MetRS inh)
COCCn1c(C)cc(C(=O)COC(=O)c2cncc(Br)c2)c1C	sPLA2-III inh 21 | sPLA2 confirm inactive | BODIPY interf inactive
O=C(CSC(=S)N1CCCCC1)Nc1ncc2c(n1)CCCC2=O	sPLA2-III inh 22 | sPLA2 confirm inactive | BODIPY interf inactive
CCCCOc1ccccc1C(=O)NNC(=S)NC(=O)c1ccccc1[N+](=O)[O-]	sPLA2-III inh 43 | sPLA2 confirm 48 | BODIPY interf inactive | 535nm interf DR inactive
CCCCOCC1CN(CCCC)S(=O)(=O)c2c(Oc3ccc(SC)c(C)c3)cccc2O1 (stereo not given)	none (no result: Tb MetRS inh)
COc1ccc2c(c1)C1C=CCC1C(c1cc3c(cc1Br)OCO3)N2 (stereo not given)	sPLA2-III inh 20 | sPLA2 confirm 34 | BODIPY interf 8.9
Cc1ccc(-n2c(-c3ccccc3)c[nH]c2=S)cc1	sPLA2-III inh 20 | sPLA2 confirm 27 | BODIPY interf inactive
CCCNC(=O)C1(C)CCN(CCS(=O)(=O)c2ccc(C)cc2)C1 (stereo not given)	none
CC(=O)NCC1COc2ccccc2O1 (stereo not given)	none
O=C(COC(=O)c1ccccc1[N+](=O)[O-])NC(=O)c1ccccc1	sPLA2-III inh 21 | sPLA2 confirm inactive | BODIPY interf inactive
Cc1ccccc1Nc1nnc(SCC(=O)N(C)C2CCS(=O)(=O)C2)s1 (stereo not given)	none
O=C(CSc1nnc(COc2ccccc2)n1Cc1ccco1)Nc1ccc(OCc2ccccc2)cc1	none (no result: Tb MetRS inh)
c1ccc2cc(Cn3ccc4ccc(-c5ccc6cc[nH]c6c5)cc43)ccc2c1	sPLA2-III inh 23 (no result: Tb MetRS inh) | sPLA2 confirm inactive | BODIPY interf 10
C=CCN1C(=O)/C(=C\c2ccco2)C(C(=O)OC)=C1C	sPLA2-III inh 21 | sPLA2 confirm inactive | BODIPY interf inactive
Cc1ccc(NC(=O)CSc2n[nH]c(-c3ccco3)n2)cc1	none
O=C(CN1CCCCC1)Nc1nc(-c2ccccc2)cs1	none
CC(C)NC(=O)CN1C(=O)c2ccccc2S1(=O)=O	none
O=C(NCCNc1ccc([N+](=O)[O-])cc1)c1cccc(Br)c1	sPLA2-III inh 23 | sPLA2 confirm inactive | BODIPY interf inactive
O=c1[nH]c2ccccc2n2c(C(F)(F)F)nnc12	sPLA2-III inh 20 | sPLA2 confirm inactive | BODIPY interf inactive
Cc1cccc(-c2nnn3c2nc(NCCc2ccc(S(N)(=O)=O)cc2)c2ccccc23)c1	sPLA2-III inh 22 | sPLA2 confirm inactive | BODIPY interf inactive
O=C(c1cc(C2CC2)on1)N(C1CCCCC1)C1CCOCC1	none (no result: Tb MetRS inh)
CCCCOc1ccc(-c2c(C#N)c(N)nc(SCC(N)=O)c2C#N)cc1	sPLA2-III inh 46 | sPLA2 confirm inactive | BODIPY interf inactive
O=C(NNC(=O)c1ccc2ccccc2c1O)Nc1ccc(F)cc1	sPLA2-III inh 28 | sPLA2 confirm 30 | BODIPY interf inactive | 535nm interf DR inactive
CCCCS(=O)(=O)N1CCCc2nc(C)c(C)cc21	none (no result: Tb MetRS inh)
CC(C)CCNC(=O)c1ccc(Cn2c(=S)[nH]c3ccccc3c2=O)cc1	sPLA2-III inh 21 | sPLA2 confirm 20 | BODIPY interf inactive
O=C(OC[C@@H]1CCCN2CCCC[C@H]12)c1cc2ccccc2oc1=O	sPLA2-III inh 20 | sPLA2 confirm inactive | BODIPY interf inactive
COc1ccc(CCNC(=O)Cc2cccs2)cc1	none
COc1ccc(OC)c(S(=O)(=O)N2CCC(C(=O)NCc3cccs3)CC2)c1	none (no result: Tb MetRS inh)
CNCc1ccccc1Sc1cc(O)ccc1O	sPLA2-III inh 20 | sPLA2 confirm 38 | BODIPY interf inactive | 535nm interf DR inactive
CCCCNC(=O)C[C@@H]1C(=O)N(Cc2ccc(OC)cc2)/C2=C/CCCCC[C@@]21C(=O)OCC	none (no result: Tb MetRS inh)
c1ccc(-c2csc(-c3ccc(-c4csnn4)cc3)n2)cc1	sPLA2-III inh 21 | sPLA2 confirm inactive | BODIPY interf inactive
O=C(NNC(=S)NC(=O)c1ccccc1[N+](=O)[O-])c1ccccc1O	sPLA2-III inh 32 | sPLA2 confirm inactive | BODIPY interf inactive
CCNc1nc(NCC)nc(OCCOC(=O)Nc2ccccc2)n1	sPLA2-III inh 19 | sPLA2 confirm inactive | BODIPY interf inactive
CC(COc1ccc(C#N)c(F)c1)CN1CCC(C(O)(c2ccccc2)c2ccccc2)CC1 (stereo not given)	none (no result: Tb MetRS inh)
Cc1nc2ccccn2c1C(=O)N=Nc1c(O)n(CCC(C)C)c2ccccc12	sPLA2-III inh 22 | sPLA2 confirm inactive | BODIPY interf inactive
